# Most compounds without a hit are left out; they make up all but 2.3% or so of the library.
# TRPC6 inhibitor: mouse TRPC6 channel inhibitors, primary screen, cell-based, HEK293, membrane potential dye; Short transient receptor potential channel 6 (Mus musculus), Q61143; ACh-evoked depolarization; stronger effect = lower value; B-score at 10 µM; 1.1% of 310,000 active;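 active = B-score under library mean minus 3 SD, initial fluorescence not abnormally high, positive integrated signal ratio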;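 also: B-score derived from integrated fluorescence ratio over the kinetic read; more negative B-score means stronger inhibition of depolarization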
# TRPC6 act: mouse TRPC6 channel activators, primary screen, cell-based, HEK293, membrane potential dye | Short transient receptor potential channel 6 (Mus musculus), Q61143 | HEK293-TRPC6 membrane potential dye fluorescence; stronger effect = higher value | B-score at 10 µM | 0.13% of 310,000 active | AID 2550, 2010;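 active = B-score of the integrated fluorescence ratio above library mean plus 3 SD, and starting fluorescence ratio within library mean plus 5 SD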;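 also: higher score means more depolarization so channel activation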
# TRPC4 block: inhibitors of mouse TRPC4 channel, primary screen, Fluo4 calcium, HEK293 TRPC4beta/mu-opioid cells; AID 2247, 2010; DAMGO-evoked Fluo4 calcium flux; stronger effect = lower value; B-score at 10 µM; 0.39% of 300,000 active; Short transient receptor potential channel 4 (Mus musculus), Q9QUQ5;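 active = B-score over 3 SD under the library average, no early fluorescence shift, positive overall ratio signal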
# Target sequence (Q9QUQ5 whole entry, looked up): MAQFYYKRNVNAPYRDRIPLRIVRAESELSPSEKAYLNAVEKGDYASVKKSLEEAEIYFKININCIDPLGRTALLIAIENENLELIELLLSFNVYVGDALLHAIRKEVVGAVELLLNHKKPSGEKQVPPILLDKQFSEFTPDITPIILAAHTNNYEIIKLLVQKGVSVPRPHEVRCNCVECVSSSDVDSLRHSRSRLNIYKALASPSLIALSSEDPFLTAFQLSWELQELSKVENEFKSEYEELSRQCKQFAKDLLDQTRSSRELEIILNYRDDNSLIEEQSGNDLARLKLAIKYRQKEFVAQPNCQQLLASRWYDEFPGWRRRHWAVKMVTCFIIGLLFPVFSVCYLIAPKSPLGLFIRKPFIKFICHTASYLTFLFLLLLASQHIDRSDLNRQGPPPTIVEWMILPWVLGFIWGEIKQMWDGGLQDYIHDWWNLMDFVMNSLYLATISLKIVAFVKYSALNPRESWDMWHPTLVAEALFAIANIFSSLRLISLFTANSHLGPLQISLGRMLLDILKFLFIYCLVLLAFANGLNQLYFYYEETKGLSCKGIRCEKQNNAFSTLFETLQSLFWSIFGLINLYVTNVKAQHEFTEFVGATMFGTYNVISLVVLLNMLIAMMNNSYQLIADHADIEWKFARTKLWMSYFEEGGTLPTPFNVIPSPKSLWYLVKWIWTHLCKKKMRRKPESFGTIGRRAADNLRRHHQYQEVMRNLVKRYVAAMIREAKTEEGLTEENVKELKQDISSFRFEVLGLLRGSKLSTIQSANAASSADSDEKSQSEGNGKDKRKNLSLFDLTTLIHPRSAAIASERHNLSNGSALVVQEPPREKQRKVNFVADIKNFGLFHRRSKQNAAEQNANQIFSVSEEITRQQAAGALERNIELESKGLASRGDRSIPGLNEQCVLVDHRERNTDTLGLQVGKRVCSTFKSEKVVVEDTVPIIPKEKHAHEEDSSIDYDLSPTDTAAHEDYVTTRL
#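 Assay system: TRPC4beta/mu-opioid receptor HEK293 cell line; compound dosing: single concentration per test compound; detection: Fluo4 Ca2+ flux fluorescence; evaluation: per-well B score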
# TRPC4 agonist: activators of mouse TRPC4 channel, primary screen, Fluo4 calcium, HEK293 TRPC4beta/mu-opioid cells; Short transient receptor potential channel 4 (Mus musculus), Q9QUQ5; Fluo4 calcium fluorescence; stronger effect = higher value; B-score at 10 µM; 0.49% of 310,000 active;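 active = B-score above 5 SD of library B-scores, and initial fluorescence ratio not above library mean plus 5 SD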;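 also: positive B-score marks a calcium rise read as TRPC4 activation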
#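 Incubation: 45 min room-temperature Fluo4 loading, 110 s read / System: HEK293 cells stably co-expressing mouse TRPC4beta and mu-opioid receptor / Signal: Fluo4 fluorescence, kinetic / Control set: buffer (low) and maximal DAMGO (high) / Measure: integrated baseline-normalised fluorescence ratio, converted to per-well B score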
# TRPC4 PAM: positive allosteric modulators of TRPC4, primary screen, cell-based, mouse TRPC4beta, HEK293 mu-opioid, Fluo-4 calcium | DAMGO EC20, Fluo-4 Ca2+ flux; stronger effect = higher value | B-score at 10 µM | 0.42% of 310,000 active | AID 2227, 2009;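 active = B-score of calcium response area above 5 SD of library B-scores, with initial fluorescence ratio within 5 SD of library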;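 also: B-score of integrated fluorescence ratio over time as area under calcium response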
# TRPC4 sel inh 2: second check of whether TRPC6 inhibitors also affect mouse TRPC4 | shares compounds with TRPC6 inhibitor | HEK293 TRPC4/MOR, membrane potential dye fluorescence; channel activated by saturating DAMGO dose | inhibition, % at 10 µM | 42% of 920 active;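 active = compounds whose fluorescence signal differed from control wells by over 3 SD, either direction, in both duplicate plates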
# TRPC4 spec: mouse TRPC4 modulation by TRPC6 hits, confirmation, selectivity assay for TRPC6 inhibitor project, cell-based, HEK293 TRPC4/mu-opioid, membrane potential dye | shares compounds with TRPC6 inhibitor | membrane potential fluorescence | activity change, negative = inhibition, % at 10 µM | 61% of 920 active;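 active = rise or fall in signal beyond 3 SD of buffer-only wells in both replicate plates, either sign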;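 also: integrated kinetic ratio of fluorescence range over baseline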
# HEK293 MPD ctr 2-1: nonspecific membrane potential effects, parental HEK293, confirmation, counter-screen for TRPC6 inhibitor project, cell-based, second counter screen; parental HEK293 membrane potential dye fluorescence; maximal acetylcholine challenge after compound addition; shares compounds with TRPC6 inhibitor; 31% of 920 active; signal change vs control, % at 10 µM;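 active = membrane potential signal moving either way by over 3 SD of the maximum-effect control, in both duplicate plates, meaning non-specific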
# HEK293 MPD ctr-1: membrane potential modulation in parental HEK293, confirmation, counter-screen for TRPC6 inhibitor project, cell-based; shares compounds with TRPC6 inhibitor; parental HEK293 membrane potential dye fluorescence; membrane potential signal change, % at 10 µM; 60% of 920 active;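 active = membrane potential signal shifting up or down by more than 3 SD of buffer-only wells, on both duplicate plates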
# HEK293 MPD ctr-2: parental HEK293 membrane potential modulation, confirmation, counter-screen for TRPC6 modulator project, cell-based; membrane potential dye fluorescence; shares compounds with TRPC6 inhibitor; 51% of 2,400 active; membrane potential signal change, % at 10 µM;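 active = membrane potential signal moves up or down beyond 5 SD from buffer-only wells, on both duplicate plates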
# HEK293 MPD ctr 2-2: second check of TRPC6 modulator effects in parental HEK293 cells. inhibition, % at 10 µM. membrane potential dye fluorescence; after compound, maximal acetylcholine stimulation. shares compounds with TRPC6 inhibitor. 14% of 2,400 active;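 active = membrane potential signal drops by more than 5 SD from the mean control signal, in both duplicate plates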;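 also: plate controls were acetylcholine ECmax control wells for no effect and buffer only wells for full effect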
# TRPC4 ctr mod: TRPC4 modulation by TRPC6 hit compounds, confirmation, selectivity assay for TRPC6 modulator project, cell-based, HEK293 TRPC4/mu-opioid, membrane potential dye, mouse | membrane potential fluorescence | shares compounds with TRPC6 inhibitor | AID 488927, 2010 | 69% of 2,400 active | percent change from control (negative = decrease, positive = increase), % at 10 µM;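 active = membrane potential signal moved up or down beyond 5 SD of buffer control wells, in both duplicate plates, actives on both sides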;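 also: plate controls were assay buffer wells for no effect and DAMGO maximal-effect wells for full effect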
# TRPC4/MOR inh 2: second selectivity test of TRPC6 modulators against mouse TRPC4; HEK293 TRPC4/mu-opioid, membrane potential dye fluorescence; stimulated with maximal-effect DAMGO; inhibition, % at 10 µM; AID 488928; shares compounds with TRPC6 inhibitor; 55% of 2,400 active;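 active = drop in membrane potential signal beyond 5 SD of the control wells in both duplicate plates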;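 also: TRPC4 counter screen for TRPC6 hits run under conditions tuned for TRPC6 not TRPC4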
# TRPC6 inh conf: mouse TRPC6 channel inhibitors, confirmation, HEK293 cells, membrane potential dye, duplicate | inhibition, % at 10 µM | ACh-evoked depolarization | shares compounds with TRPC6 inhibitor | 43% of 3,300 active;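 active = fluorescence ratio falls more than 5 SD below the full-stimulation control mean, in both duplicate runs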;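 also: integrated fluorescence ratio of peak minus minimum over baseline after agonist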
# TRPC6 act confirm: mouse TRPC6 channel activators, confirmation, HEK293 cells, membrane potential dye, duplicate. shares compounds with TRPC6 inhibitor. HEK293-TRPC6 membrane potential dye fluorescence, FDSS. activation, % at 10 µM. 11% of 2,800 active. AID 488961, 2010;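 active = ratio signal rise beyond 5 SD above unstimulated control wells' mean, seen in both duplicate runs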;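 also: plate controls were buffer EC0 wells for no effect and acetylcholine ECmax response for full effect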
# An asterisk follows results filed as active; i = inactive; . = no result shown.
SMILES,TRPC6 inhibitor,TRPC6 act,TRPC4 block,TRPC4 agonist,TRPC4 PAM,TRPC4 sel inh 2,TRPC4 spec,HEK293 MPD ctr 2-1,HEK293 MPD ctr-1,HEK293 MPD ctr-2,HEK293 MPD ctr 2-2,TRPC4 ctr mod,TRPC4/MOR inh 2,TRPC6 inh conf,TRPC6 act confirm
CC1(C)CC(N=c2cc(-c3ccccc3)oc3ccc(Cl)cc23)CC(C)(C)N1,-9.6*,i,i,i,i,42%*,-26%*,-39%*,-328%*,.,.,.,.,69%*,i
O=C(NCCCN1CCCC1)c1ccc2c(c1)N(Cc1cccc(Cl)c1)C(=O)c1ccccc1S2=O (stereo not drawn),i,i,i,i,i,.,.,.,.,.,.,.,.,.,.
CCC(C)Sc1cccc(-c2nc3cc(C)ccn3c2NCc2ccccc2)c1 (stereo not drawn),i,i,i,i,i,.,.,.,.,.,.,.,.,.,.
CN(C)CCNc1c2c(nc3ccccc13)CCC2,-9.1*,i,i,i,i,.,.,.,.,-202%*,110%*,-36%*,77%*,74%*,i
CCC(C)(C)NC(=O)C(c1cccn1C)N(C(=O)Cn1nnc2ccccc21)c1ccc(OC)cc1OC (stereo not drawn),-8.1*,12*,i,i,i,.,.,.,.,124%*,i,44%*,41%*,38%*,68%*
CN(CCOC(=O)C1c2ccccc2Oc2ccccc21)C(C)(C)C,-10*,i,i,i,i,i,15%*,24%*,11%*,.,.,.,.,68%*,.
CC(C)=CCCC(C)CN1CCC(n2nccc2NC(=O)c2ccc3c(c2)OCO3)CC1 (stereo not drawn),-7.3*,i,i,i,i,36%*,6.8%*,268%*,10%*,.,.,.,.,56%*,i
COc1ccc(CNS(=O)(=O)CCNC(=O)c2cccc(OC)c2)cc1,i,i,i,i,i,.,.,.,.,.,.,.,.,.,.
Fc1ccc(Oc2cnns2)cc1,i,i,i,i,i,.,.,.,.,.,.,.,.,.,.
CCOc1ccc2nc(NC(=O)CSc3nc(-c4ccccc4)c(C#N)c(=O)[nH]3)sc2c1,i,12*,i,i,i,.,.,.,.,i,i,20%*,i,i,36%*
O=C(NCc1cccnc1)c1cc(S(=O)(=O)N2CCCC2)c(Cl)cc1Cl,i,i,i,i,i,.,.,.,.,.,.,.,.,.,.
CCc1nnc(NC(=O)CSc2nnc3nc(C)cc(C)n23)s1,i,i,i,i,i,.,.,.,.,.,.,.,.,.,.
COC(=O)c1ccc(NC(=O)N2CCCC(C(=O)c3ccccc3OC)C2)cc1 (stereo not drawn),-9.2*,i,i,i,i,i,i,226%*,i,.,.,.,.,i,.
CCN(CC)c1cc(C)c2cc(NC(=O)CNC(C)=O)ccc2n1,-5.7*,i,i,i,i,.,.,.,.,-161%*,59%*,-28%*,38%*,i,i
COc1ccc2c(c1)c1ncn(CCN3CCCCC3)c(=O)c1n2C,i,i,i,i,i,.,.,.,.,.,.,.,.,.,.
N#Cc1c(NCCN)nc(-c2ccccc2)c2c1CCCC2,-6.2*,i,i,i,i,.,.,.,.,i,i,i,85%*,67%*,i
c1cnc2ccc(C(c3nnnn3C3CCCCC3)N3CCCCC3)cc2c1 (stereo not drawn),-5.9*,i,i,i,i,.,.,.,.,149%*,i,35%*,30%*,54%*,.
Cn1c(C(=O)OC(C(=O)NCc2ccco2)c2ccncc2)cc2sccc21 (stereo not drawn),i,i,i,i,i,.,.,.,.,.,.,.,.,.,.
OCC1(Cc2ccc(F)cc2)CCCN(CCc2ccccc2)C1 (stereo not drawn),i,i,i,i,i,.,.,.,.,.,.,.,.,.,.
O=C(c1ccccc1)N1CCN(C2C3CC4CC(C3)CC2C4)CC1 (stereo not drawn),-9.6*,i,i,i,i,i,2.6%*,i,6.7%*,.,.,.,.,i,.
Cc1ccc(-c2c(C)sc3ncn(CC(=O)N4CCOCC4)c(=O)c23)cc1C,i,i,i,i,i,.,.,.,.,.,.,.,.,.,.
CCN1CCN(c2nc3c(C)cccn3c(=O)c2/C=C(\C#N)C(=O)NCCOC)CC1,-5.5*,i,i,i,i,.,.,.,.,-278%*,i,-52%*,i,i,i
CCN(CC)CCNC(=O)c1ccc(NC(=O)C2CCN(S(=O)(=O)c3ccc4c(c3)OCCO4)CC2)cc1,i,i,i,i,i,.,.,.,.,.,.,.,.,.,.
COc1ccc(C(=O)CN2C(=O)NC3(CCCCCC3)C2=O)cc1,i,i,i,i,i,.,.,.,.,.,.,.,.,.,.

# Screens from PubChem BioAssay.
